# E coli RNAP – Escherichia coli RNA polymerase inhibition; inhibition, %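 (tested at 10 µM)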; E. coli RNA polymerase, fluorescence transcription assay; 62,000 tested, 0.2% active; in the data active = inhibition above about 20%;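 note: 0% = enzyme without compound and 100% = no enzyme blank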
# Target sequence (P0A8V2 whole entry, looked up): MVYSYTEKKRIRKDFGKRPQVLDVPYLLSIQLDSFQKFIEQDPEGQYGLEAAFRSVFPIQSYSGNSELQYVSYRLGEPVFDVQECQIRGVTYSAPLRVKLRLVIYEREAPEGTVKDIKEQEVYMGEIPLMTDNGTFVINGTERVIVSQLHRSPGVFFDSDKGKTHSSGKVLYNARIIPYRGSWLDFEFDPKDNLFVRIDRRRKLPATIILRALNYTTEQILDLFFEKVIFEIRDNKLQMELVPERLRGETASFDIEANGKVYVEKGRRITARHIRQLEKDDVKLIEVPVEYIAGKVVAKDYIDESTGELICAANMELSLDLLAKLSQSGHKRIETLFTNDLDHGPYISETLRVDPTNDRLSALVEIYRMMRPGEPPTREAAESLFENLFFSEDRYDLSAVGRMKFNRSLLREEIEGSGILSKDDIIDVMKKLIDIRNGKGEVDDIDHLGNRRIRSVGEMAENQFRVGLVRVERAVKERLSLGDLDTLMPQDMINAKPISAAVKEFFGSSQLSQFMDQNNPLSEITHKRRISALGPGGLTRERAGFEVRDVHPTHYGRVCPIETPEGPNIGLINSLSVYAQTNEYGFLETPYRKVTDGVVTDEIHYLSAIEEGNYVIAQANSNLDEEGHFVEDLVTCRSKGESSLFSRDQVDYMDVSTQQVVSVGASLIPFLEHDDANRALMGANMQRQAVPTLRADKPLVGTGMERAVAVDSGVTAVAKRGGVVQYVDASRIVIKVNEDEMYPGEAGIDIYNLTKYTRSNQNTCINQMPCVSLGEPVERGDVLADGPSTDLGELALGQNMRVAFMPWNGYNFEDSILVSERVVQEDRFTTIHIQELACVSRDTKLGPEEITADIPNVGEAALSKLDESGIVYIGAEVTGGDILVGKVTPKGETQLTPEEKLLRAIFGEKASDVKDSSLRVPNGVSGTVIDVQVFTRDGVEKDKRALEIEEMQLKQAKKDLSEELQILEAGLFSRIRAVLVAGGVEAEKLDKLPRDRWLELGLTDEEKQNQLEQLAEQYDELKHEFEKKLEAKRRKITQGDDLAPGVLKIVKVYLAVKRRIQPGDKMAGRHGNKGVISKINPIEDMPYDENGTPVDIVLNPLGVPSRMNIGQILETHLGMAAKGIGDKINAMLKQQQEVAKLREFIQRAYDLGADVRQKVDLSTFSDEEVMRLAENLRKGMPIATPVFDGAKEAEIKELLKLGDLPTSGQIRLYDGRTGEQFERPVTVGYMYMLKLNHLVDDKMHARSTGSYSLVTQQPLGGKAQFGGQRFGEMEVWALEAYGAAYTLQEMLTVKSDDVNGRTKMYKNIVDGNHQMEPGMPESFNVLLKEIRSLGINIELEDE
# AP complement – alternative pathway complement inhibition, orthogonal assay; Human serum alternative complement pathway, LPS-coated ELISA, C3 deposition; tested in compound mixtures; inhibition, % at 5 µM; 62,000 tested, 0.08% active;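 active = inhibition above 30% in each of the two pooled mixtures holding the compound, so the lower value exceeds 30%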;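 note: 0% = serum in Mg-EGTA without compound and 100% = EDTA serum blank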
#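 Test system: human serum alternative complement pathway, C3 deposition on LPS-coated wells; also added: Plate-bound LPS; doses: 5 µM per compound in ten-compound mixtures; schedule: 1 h at 37 °C; detection: Anti-C3 ELISA, OD 450 nm; evaluation: percent inhibition of C3 deposition onto LPS; repeats: two pool placements per compound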
# CatG inh – blocks human cathepsin G enzyme activity | P08311 | 62,000 tested, 0.2% active | purified enzyme, AMC-tetrapeptide fluorescence, pooled mixtures | AID 581 | inhibition, % at 5 µM (by protocol);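 active = inhibition above 20% in each of the two mixture wells holding the compound; inactive = inhibition of 20% or less in either well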;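 note: 0% = enzyme control without mixture and 100% = blank lacking enzyme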
# C1s inh – human complement C1s inhibition; 62,000 tested, 0.16% active; mean inhibition % of two 10-compound mixtures (stronger effect = higher value), % at 5 µM (by protocol); purified C1s, fluorogenic AMC substrate, pooled mixtures; P09871;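 active = inhibition above 20% in each of the two 10-compound mixture wells holding the compound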;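 note: 0% = enzyme wells lacking compound mixture and 100% = no-enzyme blank wells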
# FXIa mix inh – inhibitors of human coagulation factor XIa, pooled mixtures | P03951 | purified FXIa, fluorogenic substrate | inhibition, % at 5 µM | 62,000 tested, 0.19% active | AID 680;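 note: each value is inhibition by a whole ten-compound pool holding the compound; 0% = enzyme with no mixture and 100% = wells lacking enzyme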
# FXIIa inh mix – inhibitors of human coagulation factor XIIa, pooled mixtures | 62,000 tested, 0.2% active | P00748 | purified FXIIa, fluorogenic substrate | inhibition, % at 5 µM;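 note: 0% = enzyme without compound and 100% = no enzyme blank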
# * = called active by the depositor; . = no result shown. A selection: hits, their analogues and other compounds. The true share with any hit is near 0.83%. Cut-off read from the data, not from the text of the source, unless noted: active = inhibition above about 20% (passing the limit was not always enough); inactive = the rest.
SMILES,E coli RNAP,AP complement,CatG inh,C1s inh,FXIa mix inh,FXIIa inh mix
Cc1c(C(=O)OCC2CCCO2)[nH]c2c1C(=O)CC(c1ccc(N(C)C)cc1)C2 (centres undefined),11,31,12,17,4,4
COc1ccc(-c2cc(C(=O)Nc3c(C)nn(Cc4ccccc4Cl)c3C)no2)cc1,1,18,52*,10,24,14
COC(=O)Cc1c(C)c2c(OCc3nn[nH]n3)cc(C)cc2oc1=O,6,4,4,-51,-4,24*
CS/C(=N\S(=O)(=O)c1cccs1)NC(=O)CSc1nc2ccccc2s1,10,2,10,13,3,10
COCCN1C(=O)c2ccccc2C(C(=O)NCCCN2CCCC2)C1c1c[nH]c2ccccc12 (centres undefined),-2,11,5,3,37*,8
CC(C)N(Cc1nc(-c2ccc(Cl)cc2)no1)C(=O)CN(C)S(=O)(=O)c1ccc(Cl)cc1,21*,-3,-2,-76,-4,9
Cc1cc(=O)oc(C)c1C(=O)NCCCN1CCN(c2ccccc2F)CC1,1,10,10,9,37*,7
O=C(CNC(=O)c1cccs1)NCCN1CCN(c2ccccc2F)CC1,9,1,8,5,21*,9
COC(=O)c1ccc(C(=O)Nc2ccc(N)cc2N)cc1,9,1,8,14,23*,5
COc1ccc(C(=O)CSc2nc(C)cc(=O)[nH]2)cc1,5,8,12,13,4,-16
O=C(CSc1nc2ccccc2o1)Nc1ccc(N2CCOCC2)c(Cl)c1,3,14,28,15,14,3
CCC1(C)Cc2c(sc3nc(NC)n(C)c(=O)c23)CO1 (centres undefined),1,35*,7,-6,0,10
CCOC(=O)c1sc(NCC2CCCO2)nc1C (centres undefined),3,16,2,-2,8,2
COc1nc(Nc2ccc(C(C)=O)cc2)nc(OC)n1,36*,17,2,-48,1,8
Cc1ccc(S(=O)(=O)N2CCN(C(=O)N3CCOCC3)C2C)cc1 (centres undefined),4,1,8,11,1,3
Cc1cccc2cc(CN(Cc3ccc(F)cc3)C(=O)N(C)C)c3nnnn3c12,6,3,10,17,4,8
CCOc1cc(C)nc(N2CCCC(C(=O)NCc3ccccc3F)C2)n1 (centres undefined),10,12,-1,-45,-2,8
Cc1nn(Cc2ccc(Cl)cc2)c(C)c1NC(=O)c1cc(-c2ccc3c(c2)OCO3)on1,6,4,26,17,21,4
O=C(NCCN1CCOCC1)c1noc2c1CCc1ccccc1-2,6,5,90*,20,15,2
CCCc1[nH]nc2c1C(c1cn[nH]c1-c1ccc(F)cc1)C(C#N)=C(N)O2 (centres undefined),12,1,13,17,21*,1
CCOC(=O)C1=C(C)N(C)C(C)=C(C(=O)OCC)C1c1ccccn1,7,4,6,-3,-7,10
Cc1nn(Cc2ccc(Cl)c(Cl)c2)c(C)c1NC(=O)c1cc(-c2ccc3c(c2)OCO3)on1,6,-1,40*,-25,12,3
CC1(C)COCN1S(=O)(=O)c1ccc(C(=O)Nc2nnc(-c3ccc(Cl)s3)o2)cc1,6,3,10,23*,11,11
COc1ccccc1NC(=O)c1cc(S(=O)(=O)N2CCOCC2)ccc1Cl,2,1,12,39,4,32*
NC(=O)C1(N2CCCCC2)CCN(C(=O)Nc2ccccc2C(F)(F)F)CC1,7,9,37,25*,22,6
SMILES,E coli RNAP,AP complement,CatG inh,C1s inh,FXIa mix inh,FXIIa inh mix
Cc1cc(=O)[nH]c(SCC(=O)c2ccc(C(C)C)cc2)n1,8,3,11,57*,-5,12
CC(C)(C)c1cnnn1-c1ccc(NC(=O)c2ccc3c(c2)OCO3)cc1,5,2,-7,-20,6,6
O=C(CCCNS(=O)(=O)c1cccs1)N1CCN(c2cccc(Cl)c2)CC1,43*,19,8,-4,8,5
COC(=O)c1cn(C(=O)c2cccs2)c2ccccc12,9,4,10,5,1,-13
CC1(C)CC(C#N)(N2CCOCC2)CCO1 (centres undefined),6,2,-1,-35,5,2
O=C(Cc1ccccc1)N1CCCC1c1ccccc1 (centres undefined),4,7,-17,-20,-7,12
Cc1cc(C(=O)Nc2c(C)nn(Cc3c(Cl)cccc3Cl)c2C)no1,-1,3,-5,-35,3,11
CCCC(=O)Nc1nc2ccc(S(N)(=O)=O)cc2s1,0,-3,-5,2,3,22*
Cc1noc(C)c1COC(=O)c1ccccc1NC(=O)Cc1ccccc1,7,21,30,35*,30,3
CCCC(=O)Nc1nc2ccc(OC)cc2s1,5,13,-1,-2,7,-4
CN1CCCN(C(=O)Cc2c(Cl)cccc2Cl)c2nc3ccccc3nc21,2,6,-2,-1,6,-1
CCOc1ccc(-c2nnn(CC(=O)c3ccc4c(c3)OCCO4)n2)cc1,7,5,9,13,9,1
CN/C=C1\C(=O)C(C)(C)Oc2ccc3ccc(=O)oc3c21,7,12,10,23*,13,2
CCOC(=O)c1ccc(NC(=O)COC)cc1,12,14,9,10,7,1
COc1ccc(-n2c(CNC(=O)c3ccc(S(=O)(=O)N4CCCC4)cc3)n[nH]c2=S)cc1,4,7,6,1,-5,22*
CSc1cccc(NS(=O)(=O)c2ccc(F)cc2)c1,1,34*,7,13,2,19
COc1ccccc1N1C(=O)C2CC(C)=C(C)CC2C1=O (centres undefined),7,6,-4,-48,2,10
CC1CCCCN1CCNC(=O)C1CCN(S(=O)(=O)N2CCCCC2)CC1 (centres undefined),8,5,-2,-81,-3,21*
CCC(CC)C(=O)Nc1cccc(-c2nc3ccccc3o2)c1,8,5,10,13,10,2
COc1ccccc1N1CCN(c2ncnc3c2oc2ccccc23)CC1,-10,33*,1,1,10,3
Cc1cc(NC(=O)c2cc3nc(C4CC4)cc(C(F)(F)F)n3n2)no1,11,-5,14,22*,5,10
COc1ccc(OC)c(-c2cc(C(=O)Nc3c(C)nn(Cc4ccc(Cl)cc4)c3C)no2)c1,6,17,10,11,6,8
Cc1cccc(N2CCN(C(=O)CCn3c(=S)[nH]c4cc5c(cc4c3=O)OCO5)CC2C)c1 (centres undefined),2,11,2,2,5,45*

# Source: PubChem BioAssay
